These results are taken from ChEMBL document CHEMBL4673180, “Synthesis of quinone imine and sulphur-containing compounds with antitumor and trypanocidal activities: redox and biological implications” (RSC Med Chem, 2020).

The test system of data set [1] is K562. Nature of the data set: Cytotoxicity against human K562 cells assessed as reduction in cell viability after 72 hrs by MTT assay. The format is functional, cell-based. Conditions: K562, 72 h. The method in brief: (§1)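 Cells were grown in medium with 10% FBS, 2 mM L-glutamine, penicillin and streptomycin at 37 °C, 5% CO2. Seeding per well was 0.1 × 10^6 for leukaemia, PC3, L929 and NCI-H460, and 0.7 × 10^5 for HCT-116. Compounds in DMSO (0.1% final) were applied for 72 h. MTT (0.5 mg/mL) was added for 3 h, formazan dissolved in DMSO, and absorbance read at 550 nm. IC50 by nonlinear regression; three independent experiments in triplicate.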

Data set [2] can be described thus: Selectivity index, ratio of IC50 for mouse L929 cells to IC50 for human K-562 cells after 72 hrs by MTT assay. The format is toxicity. To be noted: L929 cells versus K-562 cells, read-out: Ratio IC50. Put shortly:
(§2)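 Both cell types were kept in medium with 10% FBS, 2 mM L-glutamine and penicillin/streptomycin at 37 °C, 5% CO2. Seeding was 0.7 × 10^5 cells per well for HCT-116, 0.1 × 10^6 for the other lines. Cells got compound in DMSO (0.1% final) for 72 h, then 0.5 mg/mL MTT for 3 h, with formazan read at 550 nm. IC50 came from nonlinear regression over three independent experiments in triplicate. SI is the L929 IC50 divided by the cancer-line IC50.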

A further data set concerns PC-3. Nature of the data set: Cytotoxicity against human PC-3 cells assessed as reduction in cell viability after 72 hrs by MTT assay. The format is functional, cell-based. Conditions: PC-3, 72 h. Put shortly:
as §1

A further data set concerns NCI-H460. Nature of the data set: Cytotoxicity against human NCI-H460 cells assessed as reduction in cell viability after 72 hrs by MTT assay. Conditions: NCI-H460, 72 h. The format is functional, cell-based. Put shortly:
(§3)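 Cells were grown in medium with 10% FBS, 2 mM L-glutamine, penicillin and streptomycin at 37 °C, 5% CO2. Compounds in DMSO (0.1% final) were applied for 72 h. MTT (0.5 mg/mL) was added for 3 h, formazan dissolved in DMSO, and absorbance read at 550 nm. IC50 by nonlinear regression; three independent experiments in triplicate.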

Data set [3] can be described thus: Selectivity index, ratio of IC50 for mouse L929 cells to IC50 for human NCI-H460 cells after 72 hrs by MTT assay. The format is toxicity. To be noted: L929 cells versus NCI-H460 cells, read-out: Ratio IC50. Put shortly: as §2
Data set [4] in a line: Selectivity index, ratio of IC50 for mouse L929 cells to IC50 for human Lucena1 cells after 72 hrs by MTT assay. Put shortly:
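Selectivity index is the ratio of IC50 in murine L929 fibroblasts to IC50 in Lucena 1 cells, each measured by 72 h MTT assay (absorbance 550 nm). IC50 values came from nonlinear regression of three independent experiments in triplicate.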

Another data set has as its system L929. Nature of the data set: Cytotoxicity against mouse L929 cells assessed as reduction in cell viability after 72 hrs by MTT assay. Format: cell-based. Conditions: L929, 72 h. Put shortly:
as §1

The test system of data set [5] is K562. Nature of the data set: Induction of reactive oxygen species generation in human K562 cells at 40 uM measured after 3 hr by H2DCFDA probe-based flow cytometry. The format is functional, cell-based. Put shortly:
(§4)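 K-562 cells were pre-loaded with 10 μM CM-H2DCFDA for 1 h in the dark at 37 °C/5% CO2, washed with PBS, then incubated with compound in fresh medium for 1 or 3 h. Cells were resuspended in PBS with 1 μg/mL propidium iodide and analysed by flow cytometry on ice. DCF fluorescence (ex 490/em 525 nm) was read in PI-negative cells, 10 000 events per sample. Menadione 20 μM and H2O2 150 μM were positive controls. Mean ± SEM of three independent experiments.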

The nature of data set [6]: Selectivity index, ratio of IC50 for mouse L929 cells to IC50 for human HL-60cells after 72 hrs by MTT assay. Format: toxicity. Conditions: L929 cells versus HL-60 cells, read-out: Ratio IC50. Put shortly: as §2
The test system of a further data set is HL-60. Nature of the data set: Cytotoxicity against human HL-60 cells assessed as reduction in cell viability after 72 hrs by MTT assay. The format is functional, cell-based. To be noted: HL-60, 72 h. Put shortly:
as §3

Data set [7] is described as follows: Cytotoxicity against human Lucena1 cells assessed as reduction in cell viability after 72 hrs by MTT assay. The format is functional, cell-based. Conditions: Lucena 1, 72 h. Put shortly: as §1
Data set [8] in a line: Selectivity index, ratio of IC50 for mouse L929 cells to IC50 for human PC3 cells after 72 hrs by MTT assay. To be noted: L929 cells versus PC3 cells, read-out: Ratio IC50. Format: toxicity. The method in brief: as §2
The subject of a further data set is HCT-116. Nature of the data set: Cytotoxicity against human HCT-116 cells assessed as reduction in cell viability after 72 hrs by MTT assay. Format: functional, cell-based. To be noted: HCT-116, 72 h. The method in brief:
as §1

Data set [9] is described as follows: Selectivity index, ratio of IC50 for mouse L929 cells to IC50 for human HCT116 cells after 72 hrs by MTT assay. Format: toxicity. Conditions: L929 cells versus HCT116 cells, read-out: Ratio IC50. The method in brief:
as §2

Data set [10] in a line: Cytotoxicity against albino Swiss mouse peritoneal macrophages assessed as reduction in cell viability incubated for 24 hrs by Presto blue assay. Format: tissue-based, Macrophage. Conditions: read-out: LC50. Put shortly:
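Primary peritoneal macrophages from Albino Swiss mice were seeded at 2.5 × 10^4 cells per well in RPMI-1640 (pH 7.2, 10% FBS, 2 mM glutamine) and grown 24 h at 37 °C. They were then treated 24 h at 37 °C with compound from DMSO stock (final DMSO ≤0.4%).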

The nature of data set [11]: Selectivity index, ratio of LC50 for cytotoxicity against albino Swiss mouse peritoneal macrophages to IC50 for Antitrypanosomal activity against Trypanosoma cruzi Y strain bloodstream trypomastigotes assessed as lysis of parasite in presence of 5 % mouse blood. Format: toxicity. Put shortly: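 Y-strain bloodstream trypomastigotes came from infected albino mice at peak parasitaemia and were purified by differential centrifugation. They were resuspended at 10^7/mL in RPMI with 10% mouse blood and mixed 1:1 with compound at twice the final concentration (DMSO ≤0.4%). Incubation was 24 h at 4 °C (5% blood per footnote).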

The nature of data set [12]: Selectivity index, ratio of LC50 for cytotoxicity against albino Swiss mouse peritoneal macrophages to IC50 for Antitrypanosomal activity against Trypanosoma cruzi Y strain bloodstream trypomastigotes assessed as lysis of parasite in absence of mouse blood. Format: toxicity. The method in brief: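 Y-strain bloodstream trypomastigotes came from infected albino mice at peak parasitaemia and were purified by differential centrifugation into RPMI. They were exposed 24 h at 37 °C without blood to compound (DMSO ≤0.4%).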

The test system of data set [13] is Trypanosoma cruzi. Nature of the data set: Antitrypanosomal activity against Trypanosoma cruzi Y strain bloodstream trypomastigotes assessed as lysis of parasite in presence of 5 % mouse blood incubated for 24 hrs by Neubauer chamber method. Format: functional, organism-based. Put shortly:
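Y strain bloodstream trypomastigotes came from infected albino mice at peak parasitaemia, purified by differential centrifugation, in RPMI at 10^7 cells/mL with 10% mouse blood. They were mixed 1:1 with compound at twice the final concentration (5% blood final), 24 h at 4 °C, with DMSO ≤0.4% final. Neubauer chamber counting; IC50 is 50% lysis; at least three independent experiments.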

Data set [14] deals with Trypanosoma cruzi. Nature of the data set: Antitrypanosomal activity against Trypanosoma cruzi Y strain bloodstream trypomastigotes assessed as lysis of parasite in absence of mouse blood incubated for 24 hrs by Neubauer chamber method. Format: functional, organism-based. Put shortly:
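T. cruzi Y strain bloodstream trypomastigotes came from infected albino mice at peak parasitaemia and were purified by differential centrifugation. They were exposed to compounds for 24 h at 37 °C without blood. Parasites were counted in a Neubauer chamber, and IC50 is the concentration lysing 50% of parasites. Values are mean ± SD of at least three independent experiments.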

Data set [15] has as its system K562. Nature of the data set: Induction of reactive oxygen species generation in human K562 cells at 40 uM measured after 1 hr by H2DCFDA probe-based flow cytometry. The format is functional, cell-based. The method in brief:
as §4

Active and inactive are the calls of the source. The calls are words filed in the database; no cut-off is given here.

Take `C#CCOC1=C/C(=N\c2ccc(Cl)cc2)c2ccccc2C1=O`: the IC50 is 12.8 µM in the data set with K562 [1]; 14.6 µM with PC-3; 16.2 µM in the data set with NCI-H460; more than 20 µM in the data set on L929; 11 µM in the data set on HL-60; 16.4 µM in data set [7]. The IC50 with HCT-116 stood at 18.9 µM. In addition, the selectivity ratio at 72 h was 2.4 in [2]; 1.9 in [3]; 2.8 in data set [6]; 2.1 in data set [8]; 1.6 in data set [9]. Also, the “Ratio IC50” value in [4] amounted to 1.9. For the same compound, the outcome with K562 [5] was Active.

In the case of `O=C1C=C(Sc2ccccc2)c2ccccc2C1=O`, the IC50 in the data set with K562 [1] is 15.7 µM; with PC-3 it was more than 20 µM; in the data set on NCI-H460, more than 20 µM; in the data set with L929, more than 20 µM; in the data set on HL-60, 6.08 µM; in data set [7], 15.6 µM. In addition, the figures for the IC50 in the data set on Trypanosoma cruzi [13], in the data set with Trypanosoma cruzi [14] and in the data set with HCT-116 were 24.3 µM, 1.3 µM and 12.8 µM, respectively. Moreover, the selectivity ratio at 72 h in data set [2] amounted to 1.8; in data set [3], 0.7; in data set [6], 4.6; in data set [8], 0.7; in data set [9] it was 2.2. In addition, the CC50 at 24 h in data set [10] is 36.9 µM. The selectivity ratio in data set [11] amounted to 1.52; in [12] it was 28.4. In addition, in data set [4], the “Ratio IC50” value came out at 1.8. In addition, the outcome in the data set on K562 [5] and in the data set with K562 [15] was Active.

Consider `Cc1cccc(SC2=CC(=O)C(=O)c3ccccc32)c1`, for which the IC50 is 16.2 µM in the data set with K562 [1]; more than 20 µM in the data set on PC-3; more than 20 µM with NCI-H460; more than 20 µM in the data set on L929; 5.42 µM in the data set with HL-60; 12.7 µM in data set [7]. Further, the figures for the IC50 in the data set on Trypanosoma cruzi [13], in the data set on Trypanosoma cruzi [14] and in the data set on HCT-116 were 65.6 µM, 4.6 µM and 19.6 µM, respectively. Besides, the selectivity ratio at 72 h worked out at 2.2 in data set [2]; 1 in [3]; 6.6 in data set [6]; 1 in data set [8]; 1.8 in [9]. Moreover, the CC50 at 24 h in data set [10] was 67.3 µM. Besides, the selectivity ratio in data set [11] came out at 1.03; in data set [12] it was 14.6. Also, the “Ratio IC50” value in data set [4] stood at 2.8.

Turning to `Cc1ccc(S(=O)(=O)n2cc(COC3=C/C(=N\c4ccc(Br)cc4)c4ccccc4C3=O)nn2)cc1`, the IC50 was 5.4 µM in the data set with K562 [1]; 3.41 µM with PC-3; 9.41 µM in the data set with NCI-H460; more than 17.8 µM with L929; 4.22 µM in the data set with HL-60; 3.32 µM in data set [7]. Also, the results for the IC50 with Trypanosoma cruzi [13] and in the data set on HCT-116 were more than 500 µM and 9.25 µM, respectively. Also, the selectivity ratio at 72 h was determined as 3.3 in [2]; 1.9 in data set [3]; 4.2 in data set [6]; 5.2 in [8]; 1.9 in [9]. In data set [10], the CC50 at 24 h was more than 100 µM. In data set [4], the “Ratio IC50” value worked out at 5.3. Moreover, the result with K562 [5] was Active.

For the compound `Cc1ccc(SC2=CC(=O)C(=O)c3ccccc32)cc1`, the half-maximal inhibitory concentration (IC50) with K562 [1] is 14.9 µM; in the data set with PC-3, more than 20 µM; with NCI-H460, more than 20 µM; with L929, more than 20 µM; in the data set with HL-60, 4.14 µM; in [7], 12.8 µM. Moreover, the IC50 was 88.7 µM with Trypanosoma cruzi [13], 3.4 µM in the data set with Trypanosoma cruzi [14] and more than 20 µM with HCT-116. The selectivity ratio at 72 h in data set [2] is 1.8; in data set [3] it was 0.8; in data set [6], 6.6; in data set [8], 0.8; in data set [9] it was 1.3. Further, the CC50 at 24 h in data set [10] came out at 81.4 µM. Besides, the figures for the selectivity ratio in [11] and in data set [12] were 0.92 and 23.9, respectively. In addition, in data set [4], the “Ratio IC50” value turned out to be 2.1.
